Measured values collected from several papers.
Lines come from different studies, so protocols differ.
Target: Tau-tubulin kinase 2 (TTBK2, Homo sapiens, UniProt Q6IQ55)
Observed: enzyme activity
Mode: inhibitor

O=C(Nc1cnn(-c2csc(C(=O)NC3COC3)c2)c1)Nc1ccccc1Cl — remaining activity (5 µM): 107%
Cc1ccc(C(=O)NCc2ccsc2)cc1C#Cc1cn(C(C)C)c2ncnc(N)c12 — activity vs control (1 µM): 87%
O=C(Nc1cnn(-c2csc(C(=O)NC3COC3)c2)c1)Nc1c(F)cccc1Cl — remaining activity (5 µM): 104%
FC(F)(F)Oc1cccc(-c2cnc3ccc(-c4ccncc4)nn23)c1 — activity vs control (radiometric; 1 µM): 96%
COc1cc(/C=C/C(=O)CC(=O)/C=C/c2ccc(O)c(OC)c2)ccc1O — activity vs control (1 µM): 115%
CC(C)(O)[C@H]1CC[C@H](Nc2ccc3ncc(-c4cccc(C(F)(F)F)c4)n3n2)CC1 — remaining activity (1 µM): 94.4%
CC(C)(C)c1nc2c(s1)c1nc(N)ncc1c1ccc(NS(=O)(=O)c3c(F)cccc3F)c(F)c12 — remaining activity (radiometric; 1 µM): 104%
COc1cc(Cl)c(C(=O)N[C@@H](CN[C@H]2CC[C@@H](N)CC2)Cc2ccc(C#N)cc2)cc1-c1ccc(CN[C@H](C)c2ccc(C)cc2)o1 — remaining activity (1 µM): 96%
CC(C)(C)c1nc(-c2cccc(NS(=O)(=O)c3c(F)cccc3F)c2F)c(-c2ccnc(N)n2)s1 — remaining activity (radiometric; 1 µM): 104%
CN1CC(Oc2cnc(C#N)cc2-c2ccn3nc(NC(=O)C4CC4)cc3c2)C1 — inhibition (1 µM): 13%
COc1cc(Nc2cnc(C#N)c(O[C@H](C)CN(C)C)n2)ncc1-c1cnn(C)c1 — remaining activity (radiometric; 1 µM): 100%
